What was measured:
[1] = Effective concentration against Huh 7 cells; assay type: functional, cell-based, Homo sapiens
Method in brief: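 HCV subgenomic replicon cells with luciferase readout, seeded at 6000 cells/well, compound added right after seeding, 48 h incubation. Cells then lysed and luciferase activity in lysate measured. Replicon RNA reduction inferred from the luciferase drop; EC50 is the concentration giving 50% reduction of viral replication.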

[2] = Cytotoxicity determined in Huh 7 cells; assay type: cell-based; settings: human
Method in brief: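 Huh7 cells; viability read by colorimetric MTT assay. CC50 taken as the concentration that cuts cell viability by 50%.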

Row | SMILES | EC50 [1] [µM] | CC50 [2] [µM]
1 | CC(C)(C)C(=O)SCCOP(=O)(CC[C@H]1O[C@@H](n2cnc3c(N)ncnc32)[C@](C)(O)[C@@H]1O)OCCSC(=O)C(C)(C)C | 25 | 30
2 | Nc1ncnc2c1ncn2[C@@H]1C[C@H](OCP(=O)(O)O)[C@@H](O)[C@H]1O | 30 | 300
3 | C[C@@]1(O)[C@H](O)[C@@H](CCP(=O)(O)O)O[C@H]1n1cnc2c(N)ncnc21 | 35 | > 300

More lines, in order of falling EC50 [1], values ahead:

Row | EC50 [1] [µM] | SMILES | CC50 [2] [µM]
4 | 200 | Nc1ncnc2c1ncn2[C@@H]1O[C@H](CCP(=O)(O)O)[C@@H](O)[C@H]1O | > 300
5 | 65 | Nc1ncnc2c1ncn2[C@@H]1O[C@H](OCP(=O)(O)O)[C@@H](O)[C@H]1O | > 300

Reference: ChEMBL document CHEMBL1143599, “Design, synthesis, and antiviral activity of adenosine 5'-phosphonate analogues as chain terminators against hepatitis C virus” (J Med Chem, 2005)
